Reference: publication PMC3985699 (Journal of the American Chemical Society, 2014)
Values after ≈ are worked out from the molar mass of the structure shown.

How the values were obtained:
[1] = tested on: S. oralis ATCC 9811; test: MIC by microdilution; format: cell-based; conditions: Streptococcus oralis, ATCC9811
Procedure, shortened: (§1)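 Streptococcal MICs came from CLSI broth microdilution in cation-adjusted Mueller Hinton II broth with 5% lysed horse blood. Final inoculum 5 × 10⁵ CFU/mL, incubation at 35 °C, read after 16–20 or 20–24 h depending on species. MIC was the lowest concentration without visible growth, determined in triplicate.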

[2] = tested on: E. faecalis 99 (Van R); test: MIC by microdilution; format: cell-based; conditions: Enterococcus faecalis
Procedure, shortened: (§2)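 CLSI broth microdilution in cation-adjusted Mueller Hinton II broth, final inoculum 5 × 10⁵ CFU/mL. Plates incubated at 35 °C and read after 16–20 or 20–24 h depending on species. MIC taken as the lowest concentration with no visible growth. All determinations in triplicate.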

[3] = tested on: E. faecium NCTC 7171; test: MIC by microdilution; format: cell-based; conditions: Enterococcus faecium, NCTC7171
Procedure, shortened: as §2

[4] = tested on: S. epidermis ATCC 35547; test: MIC by microdilution; format: cell-based
Procedure, shortened: as §2

[5] = tested on: E. faecium 106 (Van R); test: MIC by microdilution; format: cell-based; conditions: Enterococcus faecium
Procedure, shortened: as §2

[6] = tested on: S. aureus VRS2; test: MIC by microdilution; format: cell-based; conditions: Staphylococcus aureus, MRSA
Procedure, shortened: (§3)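 S. aureus was tested by CLSI broth microdilution in cation-adjusted Mueller Hinton II broth, final inoculum 5 × 10⁵ CFU/mL, 35 °C, read after 16–20 or 20–24 h; oxacillin was tested with 2% NaCl. MIC was the lowest concentration without visible growth, in triplicate. For ATCC 29213, inocula of 5 × 10⁶ and 5 × 10⁷ CFU/mL were also tested.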

[7] = tested on: S. aureus ATCC 29213; test: MIC by microdilution; format: cell-based; conditions: Staphylococcus aureus, ATCC29213
Procedure, shortened: as §3

[8] = tested on: S. aureus ATCC 27660; test: MIC by microdilution; format: cell-based; conditions: Staphylococcus aureus, ATCC27660
Procedure, shortened: as §3

[9] = tested on: S. hemolyticus ATCC 29970; test: MIC by microdilution; format: cell-based; conditions: Streptococcus pyogenes, ATCC29970
[10] = tested on: S. aureus NRS100 (COL); test: MIC by microdilution; format: cell-based; conditions: Staphylococcus aureus
Procedure, shortened: as §3

[11] = tested on: S. pyogenes ATCC 49399; test: MIC by microdilution; format: cell-based; conditions: Streptococcus pyogenes, ATCC49399
Procedure, shortened: as §1

[12] = tested on: S. aureus NRS119; test: MIC by microdilution; format: cell-based; conditions: Staphylococcus aureus
Procedure, shortened: as §3

[13] = tested on: E. faecium 119–39A (Van S); test: MIC by microdilution; format: cell-based; conditions: Enterococcus faecium
Procedure, shortened: as §2

[14] = tested on: S. aureus NRS120; test: MIC by microdilution; format: cell-based; conditions: Staphylococcus aureus
Procedure, shortened: as §3

[15] = tested on: S. aureus VRS1; test: MIC by microdilution; format: cell-based; conditions: Staphylococcus aureus, MRSA
Procedure, shortened: as §3

[16] = tested on: E. faecalis ATCC 29212; test: MIC by microdilution; format: cell-based; conditions: Enterococcus faecalis, ATCC29212
Procedure, shortened: as §2

[17] = tested on: E. faecalis 201 (Van S); test: MIC by microdilution; format: cell-based; conditions: Enterococcus faecalis
Procedure, shortened: as §2

[18] = tested on: red blood cells; test: Hemolysis assay; format: cell-based, horse; conditions: horse RBCs, 37 °C, 1 h; 3% values at 64 μg/mL (32-fold above the MIC)
[19] = Pharmacokinetics in mice; format: in vivo
Procedure, shortened: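 Female ICR mice received a single 50 mg/kg dose, either iv in 10% DMSO/25% Tween-80/65% water or po by gavage (n = 3 per time point). Terminal blood was taken at 2 min–24 h after iv and 0.5–48 h after po, then centrifuged for plasma. Plasma was precipitated with acetonitrile containing internal standard and analysed by C18 UPLC-ESI(+)-MRM against calibration curves in blank mouse plasma.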

[20] = ICR, mouse, plasma, iv, 50 mg/kg
[21] = female, ICR, mouse, plasma, po, 50 mg/kg

SMILES | MIC [1] | MIC [2] | MIC [3] | MIC [4] | MIC [5] | MIC [6] | MIC [7] | MIC [8] | MIC [9] | MIC [10] | MIC [11] | MIC [12] | MIC [13] | MIC [14] | MIC [15] | MIC [16] | MIC [17] | further results
CC(=O)NC[C@H]1CN(c2ccc(N3CCOCC3)c(F)c2)C(=O)O1 [linezolid, reference compound] | 1 µg/mL (≈ 2.96 µM) | 1 µg/mL (≈ 2.96 µM) | 2 µg/mL (≈ 5.93 µM) | 1 µg/mL (≈ 2.96 µM) | 1 µg/mL (≈ 2.96 µM) | 2 µg/mL (≈ 5.93 µM) | 4 µg/mL (≈ 11.9 µM) | 2 µg/mL (≈ 5.93 µM) | 2 µg/mL (≈ 5.93 µM) | 2 µg/mL (≈ 5.93 µM) | 1 µg/mL (≈ 2.96 µM) | 32 µg/mL (≈ 94.9 µM) | 2 µg/mL (≈ 5.93 µM) | 32 µg/mL (≈ 94.9 µM) | 2 µg/mL (≈ 5.93 µM) | 2 µg/mL (≈ 5.93 µM) | 2 µg/mL (≈ 5.93 µM) | 
CN[C@H](CC(C)C)C(=O)N[C@H]1C(=O)N[C@@H](CC(N)=O)C(=O)N[C@H]2C(=O)N[C@H]3C(=O)N[C@H](C(=O)N[C@H](C(=O)O)c4cc(O)cc(O)c4-c4cc3ccc4O)[C@H](O)c3ccc(c(Cl)c3)Oc3cc2cc(c3O[C@@H]2O[C@H](CO)[C@@H](O)[C@H](O)[C@H]2O[C@H]2C[C@](C)(N)[C@H](O)[C@H](C)O2)Oc2ccc(cc2Cl)[C@H]1O [vancomycin, reference compound] | 0.5 µg/mL (≈ 0.345 µM) | 128 µg/mL (≈ 88.3 µM) | 0.5 µg/mL (≈ 0.345 µM) | 16 µg/mL (≈ 11 µM) | 256 µg/mL (≈ 177 µM) | 64 µg/mL (≈ 44.2 µM) |  | 1 µg/mL (≈ 0.69 µM) | 2 µg/mL (≈ 1.38 µM) | 2 µg/mL (≈ 1.38 µM) | 0.6 µg/mL (≈ 0.414 µM) | 2 µg/mL (≈ 1.38 µM) | 0.5 µg/mL (≈ 0.345 µM) | 2 µg/mL (≈ 1.38 µM) | 512 µg/mL (≈ 353 µM) | 2 µg/mL (≈ 1.38 µM) | 1 µg/mL (≈ 0.69 µM) | 
Nc1ccc(-c2nc(-c3ccc(Oc4ccc(C(F)(F)F)cc4)cc3)no2)cc1 [Compound 4, 4-(3-(4-(4-(Trifluoromethyl)phenoxy)phenyl)-1,2,4-oxadiazol-5-yl)aniline] | 32 µg/mL (≈ 80.5 µM) | 2 µg/mL (≈ 5.03 µM) | 2 µg/mL (≈ 5.03 µM) | 2 µg/mL (≈ 5.03 µM) | 2 µg/mL (≈ 5.03 µM) | 2 µg/mL (≈ 5.03 µM) | 2 µg/mL (≈ 5.03 µM) | 2 µg/mL (≈ 5.03 µM) | 4 µg/mL (≈ 10.1 µM) | 2 µg/mL (≈ 5.03 µM) | 32 µg/mL (≈ 80.5 µM) | 2 µg/mL (≈ 5.03 µM) | 1 µg/mL (≈ 2.52 µM) | 2 µg/mL (≈ 5.03 µM) | 2 µg/mL (≈ 5.03 µM) | 2 µg/mL (≈ 5.03 µM) | > 32 µg/mL | hemolysis of red blood cells [18]: not hemolytic at all; AUC(0-inf) [19, 20]: 153 µg·h/mL; Vd [19, 20]: 0.72 L/kg; clearance [19, 20]: 5.4 mL/min/kg; AUC(0-inf) [19, 21]: 154 µg·h/mL; Cmax [19, 21]: 10000 ng/mL; Tmax [19, 21]: 2 h; higher systemic exposure relative to comparator compound ([19]; mice, 50 mg/kg iv, compound 3 vs compound 2, compound 4 vs compound 3): 3.5 fold; volume of distribution (in words) ([19]; mice, single 50 mg/kg iv): large volume of distribution
